Assay results from ChEMBL document CHEMBL1125626, “Synthesis and structure-activity relationship of new cephalosporins with amino heterocycles at C-7. Dependence of the antibacterial spectrum and beta-lactamase stability on the pKa of the C-7 heterocycle” (1991).
Values after ≈ are worked out from the molar mass of the structure shown.

Legend:
Enterobacter cloacae [1] = experiment: Minimum inhibitory concentration against Enterobacter cloacae P99 (inoculum, 10e4 cfu per spot); assay type: functional
Procedure, shortened: (§1)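 MIC in µg/mL, determined in Jewell and Permain growth medium with spot inoculation at 10^4 cfu per spot. P99 is described as a constitutive type I lactamase producer.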

Proteus mirabilis = experiment: Minimum inhibitory concentration against Proteus mirabilis A18 (inoculum, 10e5 cfu per spot); assay type: functional
Procedure, shortened: (§2)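 MIC in µg/mL, determined in Jewell and Permain growth medium with spot inoculation at 10^5 cfu per spot.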

Staphylococcus aureus [2] = experiment: Minimum inhibitory concentration against Staphylococcus aureus A6 (inoculum, 10e5 cfu per spot); assay type: functional; procedure, shortened: as §2
Klebsiella aerogenes [3] = experiment: Minimum inhibitory concentration against Klebsiella aerogenes X5L (inoculum, 10e4 cfu per spot); assay type: functional; procedure, shortened: as §1
Staphylococcus aureus [4] = experiment: Minimum inhibitory concentration against Staphylococcus aureus A4 (inoculum, 10e5 cfu per spot); assay type: functional; procedure, shortened: as §2
Proteus vulgaris = experiment: Minimum inhibitory concentration against Proteus vulgaris Pv9 (inoculum, 10e5 cfu per spot)
Escherichia coli [5] = experiment: Minimum inhibitory concentration against Escherichia coli DC2 (inoculum, 10e4 cfu per spot); assay type: functional; procedure, shortened: as §1
Enterobacter cloacae [6] = experiment: Minimum inhibitory concentration against Enterobacter cloacae A13 (inoculum, 10e5 cfu per spot); assay type: functional; procedure, shortened: as §2
Escherichia coli [7] = experiment: Minimum inhibitory concentration against Escherichia coli TEM X3 (inoculum, 10e4 cfu per spot)(TEM I type lactamase producer)
Klebsiella aerogenes [8] = experiment: Minimum inhibitory concentration against Klebsiella aerogenes X6 (inoculum, 10e4 cfu per spot); assay type: functional; procedure, shortened: as §1
Escherichia coli [9] = experiment: Minimum inhibitory concentration against Escherichia coli DCO (inoculum, 10e4 cfu per spot); assay type: functional; procedure, shortened: as §1
Enterobacter cloacae [10] = experiment: Minimum inhibitory concentration against Enterobacter cloacae P99 (inoculum, 10e4 cfu per spot)(type I lactamase producer); assay type: functional; procedure, shortened: as §1
Escherichia coli [11] = experiment: Minimum inhibitory concentration against Escherichia coli X4 (inoculum, 10e4 cfu per spot)
Escherichia coli [12] = experiment: Minimum inhibitory concentration against Escherichia coli A8 (inoculum, 10e5 cfu per spot); assay type: functional; procedure, shortened: as §2
Klebsiella pneumoniae = experiment: Minimum inhibitory concentration against Klebsiella pneumoniae A24 (inoculum, 10e5 cfu per spot); assay type: functional; procedure, shortened: as §2
Streptococcus pyogenes = experiment: Minimum inhibitory concentration against Streptococcus pyogenes (inoculum, 10e5 cfu per spot) A1; assay type: functional; procedure, shortened: as §2
Pseudomonas aeruginosa = experiment: Minimum inhibitory concentration against Pseudomonas aeruginosa A21 (inoculum, 10e5 cfu per spot); assay type: functional; procedure, shortened: as §2
Serratia marcescens = experiment: Minimum inhibitory concentration against Serratia marcescens A16 (inoculum, 10e5 cfu per spot); assay type: functional; procedure, shortened: as §2

Compound	MIC (Enterobacter cloacae [1]) [µg/mL]	MIC (Proteus mirabilis) [µg/mL]	MIC (Staphylococcus aureus [2]) [µg/mL]	MIC (Klebsiella aerogenes [3]) [µg/mL]	MIC (Staphylococcus aureus [4]) [µg/mL]	MIC (Proteus vulgaris) [µg/mL]	MIC (Escherichia coli [5]) [µg/mL]	MIC (Enterobacter cloacae [6]) [µg/mL]	MIC (Escherichia coli [7]) [µg/mL]	MIC (Klebsiella aerogenes [8]) [µg/mL]	MIC (Escherichia coli [9]) [µg/mL]	MIC (Enterobacter cloacae [10]) [µg/mL]	MIC (Escherichia coli [11]) [µg/mL]	MIC (Escherichia coli [12]) [µg/mL]	MIC (Klebsiella pneumoniae) [µg/mL]	MIC (Streptococcus pyogenes) [µg/mL]	MIC (Pseudomonas aeruginosa) [µg/mL]	MIC (Serratia marcescens) [µg/mL]
CC1=C(C(=O)OC(c2ccccc2)c2ccccc2)N2C(=O)[C@@H](NC3=NC(C)C(C)N3)C2SC1 (some centres not stated)	4 (≈ 8.39 µM)	> 256	> 256	32 (≈ 67.1 µM)	> 256	> 256	4 (≈ 8.39 µM)	32 (≈ 67.1 µM)	4 (≈ 8.39 µM)	16 (≈ 33.6 µM)	4 (≈ 8.39 µM)	4 (≈ 8.39 µM)	4 (≈ 8.39 µM)	32 (≈ 67.1 µM)	16 (≈ 33.6 µM)	> 256	> 256	> 256
CO/N=C(\C(=O)N[C@@H]1C(=O)N2C(C(=O)O)=C(COC(C)=O)CS[C@H]12)c1csc(N)n1 [CEFOTAXIME]	0.03 (≈ 0.0659 µM)	0.06 (≈ 0.132 µM)	4 (≈ 8.78 µM)	4 (≈ 8.78 µM)	32 (≈ 70.3 µM)	0.5 (≈ 1.1 µM)	0.002 (≈ 0.00439 µM)	256 (≈ 562 µM)	0.06 (≈ 0.132 µM)	0.06 (≈ 0.132 µM)	0.03 (≈ 0.0659 µM)	32 (≈ 70.3 µM)	0.06 (≈ 0.132 µM)	0.25 (≈ 0.549 µM)	0.06 (≈ 0.132 µM)	0.03 (≈ 0.0659 µM)	128 (≈ 281 µM)	0.25 (≈ 0.549 µM)
CC1=C(C(=O)OC(c2ccccc2)c2ccccc2)N2C(=O)[C@@H](NC3=NC(c4ccc(O)c(O)c4)CN3)C2SC1 (some centres not stated)	2 (≈ 3.59 µM)	> 256	> 256	8 (≈ 14.4 µM)	> 256	> 256	2 (≈ 3.59 µM)	> 256	2 (≈ 3.59 µM)	4 (≈ 7.19 µM)	4 (≈ 7.19 µM)	4 (≈ 7.19 µM)	2 (≈ 3.59 µM)	4 (≈ 7.19 µM)	> 256	> 256	> 256	> 256
CC(=O)OCC1=C(C(=O)OC(c2ccccc2)c2ccccc2)N2C(=O)[C@@H](Nc3nc4cc(CC#N)ccc4[nH]3)C2SC1 (some centres not stated)	1 (≈ 1.68 µM)	64 (≈ 108 µM)	1 (≈ 1.68 µM)	128 (≈ 216 µM)	256 (≈ 431 µM)	> 256	< 0.03	> 256	4 (≈ 6.74 µM)	0.5 (≈ 0.842 µM)	0.5 (≈ 0.842 µM)	256 (≈ 431 µM)	0.25 (≈ 0.421 µM)	0.5 (≈ 0.842 µM)	0.5 (≈ 0.842 µM)	0.5 (≈ 0.842 µM)	> 256	64 (≈ 108 µM)
